Data on 21 molecules can be found in ChEMBL document CHEMBL1155877, “Design, synthesis, and biological evaluation of 14-substituted aromathecins as topoisomerase I inhibitors” (2008).

In one experiment the test system is DU-145. Nature of the experiment: Antiproliferative activity against human DU145 cells. Type of experiment: functional. Summed up: (§1)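 NCI ~60 human tumor cell line screen. After an initial one-dose test, selected compounds run at five concentrations spanning 10^-8 to 10^-4 M. GI50 reported for selected lines from each subpanel.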
Experiment [1] has as its system HOP-62. Put plainly: Antiproliferative activity against human HOP62 cells. It counts as functional. Put shortly:
as §1

The next experiment deals with UACC-62. Put plainly: Antiproliferative activity against human UACC62 cells. Type of experiment: functional. Summed up: as §1
A further experiment has as its system SN12C. Nature of the experiment: Antiproliferative activity against human SN12C cells. It counts as functional. Put shortly: as §1
In another experiment the test system is MDA-MB-435. Put plainly: Antiproliferative activity against human MDA-MB-435 cells. Type of experiment: functional. Summed up: as §1
A further experiment concerns SF-539. Put plainly: Antiproliferative activity against human SF539 cells. Type of experiment: functional. Put shortly: as §1
A further experiment relates to HCT-116. Nature of the experiment: Antiproliferative activity against human HCT116 cells. It counts as functional. Summed up: as §1
The target of experiment [2] is T1, DNA topoisomerase 1 (Homo sapiens) (UniProt P11387).
T1 sequence (whole entry): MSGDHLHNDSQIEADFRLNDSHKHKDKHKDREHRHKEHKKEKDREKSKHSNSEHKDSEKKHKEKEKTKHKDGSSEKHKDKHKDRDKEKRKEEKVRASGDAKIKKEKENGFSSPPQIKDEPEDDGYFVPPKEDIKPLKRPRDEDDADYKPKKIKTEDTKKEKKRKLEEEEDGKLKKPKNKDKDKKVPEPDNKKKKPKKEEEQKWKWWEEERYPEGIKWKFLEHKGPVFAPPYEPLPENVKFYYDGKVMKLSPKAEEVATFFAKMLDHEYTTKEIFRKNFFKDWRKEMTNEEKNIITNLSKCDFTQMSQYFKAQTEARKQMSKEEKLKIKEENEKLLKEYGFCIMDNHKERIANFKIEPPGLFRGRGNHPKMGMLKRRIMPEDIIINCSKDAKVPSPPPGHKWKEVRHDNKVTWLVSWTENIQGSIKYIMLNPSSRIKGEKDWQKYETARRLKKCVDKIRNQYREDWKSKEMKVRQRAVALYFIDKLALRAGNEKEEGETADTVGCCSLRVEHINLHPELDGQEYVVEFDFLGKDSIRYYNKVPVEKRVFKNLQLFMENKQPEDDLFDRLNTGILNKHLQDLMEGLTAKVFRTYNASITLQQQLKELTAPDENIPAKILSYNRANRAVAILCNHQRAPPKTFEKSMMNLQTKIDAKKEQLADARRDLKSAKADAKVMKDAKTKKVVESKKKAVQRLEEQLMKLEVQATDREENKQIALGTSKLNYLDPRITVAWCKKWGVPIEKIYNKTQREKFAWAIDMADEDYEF
Nature of the experiment: Inhibition of human recombinant topoisomerase 1 assessed as DNA cleavage relative to 1 uM camptothecin. Summed up: (§2)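 Baculovirus-expressed, purified human recombinant top1. Substrate is the 161 bp PvuII/HindIII fragment of pBluescript SK(-), 3'-end labeled at the HindIII site with [α-32P]-dGTP (about 50 000 dpm/reaction). Incubated with drug at 22 °C for 30 min. Products resolved on denaturing 16% polyacrylamide/7 M urea gels and imaged by phosphorimager. Tested at 0.1, 1, 10 and 100 µM.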

The next experiment relates to OVCAR-3. Put plainly: Antiproliferative activity against human OVCAR-3 cells. It counts as functional. Summed up: as §1
The test system of experiment [3] is HOP-62. Put plainly: Growth inhibition of human HOP62 cells at 10 uM. Type of experiment: functional. As to conditions: pooled result: one value given for 8 cell lines, strains, targets or settings, read-out: GI.
Experiment [4] has as its target T1, DNA topoisomerase 1 (Homo sapiens). Put plainly: Induction of human recombinant topoisomerase 1-mediated DNA cleavage at 100 uM. Summed up:
as §2

The structures appear in SMILES notation. Activity calls are given as the source filed them. The rule behind the calls is not given here.

Consider `COc1cc2c3c(n(C)c(=O)c2cc1OC)-c1cc2c(cc1C3=O)OCO2`, for which the GI50 (as a rule, the concentration giving 50% growth inhibition) in the experiment on DU-145 stood at 37 µM; in the experiment on HOP-62 [1] it was 1.3 µM; in the experiment on UACC-62 it was 4.2 µM; in the experiment with SN12C it was 68 µM; with MDA-MB-435, 96 µM; in the experiment on SF-539 it was 41 µM. Besides, it took 35 µM to inhibit growth in the experiment on HCT-116 by half (GI50). Moreover, the inhibition (commonly how much of the control response was suppressed) in [2] was 50%.

Take `O=c1c2ccccc2cc2n1Cc1cc3ccccc3nc1-2` [ROSETTACIN]: the GI50 in the experiment with DU-145 and in the experiment with SN12C was over 100 µM in each case. Besides, the inhibition in experiment [2] turned out to be 50%.

Turning to `CN(C)Cc1c2c(nc3ccccc13)-c1cc3ccccc3c(=O)n1C2`, the GI50 with DU-145, in the experiment on HOP-62 [1], with UACC-62, in the experiment with SN12C, in the experiment with MDA-MB-435 and with SF-539 was over 100 µM in each case. Also, the GI50 with OVCAR-3 is over 100 µM. For the same molecule, in [2], the inhibition was found to be 75%.

Regarding `CC[C@@]1(O)C(=O)OCc2c1cc1n(c2=O)Cc2cc3ccccc3nc2-1` [CAMPTOTHECIN], the GI50 with DU-145 is 0.01 µM; with HOP-62 [1], 0.01 µM; in the experiment on UACC-62 it was 0.01 µM; in the experiment with SN12C, 0.02 µM; with MDA-MB-435 it was 0.04 µM; with SF-539 it was 0.01 µM. In the experiment on HCT-116, this molecule yielded a GI50 of 0.03 µM.

Regarding `O=c1c2ccccc2cc2n1Cc1c-2nc2ccccc2c1CNCCCN1CCOCC1`, in the experiment on HOP-62 [3], the inhibition of growth at 10 µM stood at 25.5%.

As for `NCc1c2c(nc3ccccc13)-c1cc3ccccc3c(=O)n1C2`, the GI50 with DU-145 was 2.8 µM; in the experiment on HOP-62 [1], 9.8 µM; in the experiment on UACC-62, 11.7 µM; with SN12C, 2.9 µM; in the experiment with MDA-MB-435, 9.4 µM; with SF-539 it was 4.9 µM. For the same molecule, the figures for the GI50 with HCT-116 and with OVCAR-3 were 1.5 µM and 2.9 µM, respectively. Also, the inhibition in experiment [2] came out at 50%.

Turning to `O=c1c2ccccc2cc2n1Cc1c-2nc2ccccc2c1CNCCCn1ccnc1`, the GI50 with DU-145 was determined as 3.2 µM; in the experiment with HOP-62 [1], 4.7 µM; in the experiment with UACC-62, 6.4 µM; in the experiment with SN12C, 3.5 µM; in the experiment on MDA-MB-435 it was 7 µM; with SF-539, 3.8 µM. Also, the GI50 in the experiment on HCT-116 was found to be 3.2 µM; with OVCAR-3 it was 4.4 µM. Besides, the inhibition in [2] was determined as 50%.

On to `O=c1c2ccccc2cc2n1Cc1c-2nc2ccccc2c1CN1CCOCC1`, for which, in the experiment with HOP-62 [3], the inhibition of growth at 10 µM stood at 14%. For the same molecule, in experiment [2], the inhibition is 50%.

With `O=c1c2ccccc2cc2n1Cc1c-2nc2ccccc2c1CCCN1CCOCC1`, the GI50 in the experiment on DU-145 was 20.3 µM; in the experiment with HOP-62 [1], 5 µM; with UACC-62, 1.4 µM; in the experiment with SN12C it was 5.9 µM; in the experiment on MDA-MB-435 it was over 100 µM; with SF-539, 3.5 µM. Further, the GI50 in the experiment with HCT-116 came to 3.9 µM; in the experiment with OVCAR-3, 10.6 µM. The inhibition in experiment [2] was found to be 50%.

On to `O=c1c2cccc(CO)c2cc2n1Cc1cc3ccccc3nc1-2`, for which the inhibition in experiment [2] was found to be 20%.

Regarding `COc1cc2cc3n(c(=O)c2cc1OC)Cc1cc2ccccc2nc1-3` [DIMETHOXYAROMATHECIN], the GI50 in the experiment with DU-145, in the experiment with HOP-62 [1], with UACC-62, in the experiment on SN12C, in the experiment on MDA-MB-435 and in the experiment with SF-539 was over 100 µM each time. Besides, the GI50 in the experiment on OVCAR-3 was over 100 µM. The inhibition in experiment [2] was determined as 20%.

Consider `CN1CCN(Cc2c3c(nc4ccccc24)-c2cc4ccccc4c(=O)n2C3)CC1`, for which the GI50 was 4.9 µM in the experiment with DU-145; over 100 µM in the experiment on HOP-62 [1]; over 100 µM in the experiment on UACC-62; over 100 µM in the experiment on SN12C; 2.1 µM in the experiment on MDA-MB-435; 1.8 µM in the experiment with SF-539. Also, the GI50 with HCT-116 worked out at 1.9 µM. Further, in experiment [2], the inhibition came out at 75%.

For `O=c1c2ccccc2cc2n1Cc1c-2nc2ccccc2c1CN1CC[C@H](O)C1`, the GI50 in the experiment with DU-145 was 7 µM; in the experiment with HOP-62 [1] it was 28.6 µM; with UACC-62, 2.7 µM; in the experiment with SN12C it was 16.9 µM; in the experiment with MDA-MB-435 it was 10.3 µM; in the experiment with SF-539, 5.4 µM. For the same molecule, the GI50 in the experiment with HCT-116 is 9 µM; in the experiment with OVCAR-3, 5.5 µM. Moreover, in experiment [2], the inhibition amounted to 75%.

On to `CN(C)CCCc1c2c(nc3ccccc13)-c1cc3ccccc3c(=O)n1C2`, for which the inhibition of growth at 10 µM with HOP-62 [3] amounted to 21.4%. For the same molecule, the inhibition in [2] came to 75%.

Regarding `O=c1c2ccccc2cc2n1Cc1c-2nc2ccccc2c1CNCCO`, the GI50 in the experiment on DU-145 was 2.8 µM; in the experiment with HOP-62 [1], 3.5 µM; in the experiment with UACC-62, 2.6 µM; in the experiment on SN12C it was 2.7 µM; in the experiment with MDA-MB-435, over 100 µM; in the experiment on SF-539 it was 3.9 µM. Besides, the values for the GI50 in the experiment on HCT-116 and in the experiment with OVCAR-3 were 3.6 µM and 6.3 µM, respectively. Also, in experiment [2], the inhibition was 75%.

Turning to `O=c1c2ccccc2cc2n1Cc1c-2nc2ccccc2c1Cn1ccnc1`, the GI50 with DU-145 is 11.5 µM; with HOP-62 [1], 10 µM; in the experiment with UACC-62, 3.4 µM; with SN12C, 21.5 µM; with MDA-MB-435, over 100 µM; with SF-539 it was 4.7 µM. The GI50 in the experiment with HCT-116 came out at 13.2 µM; in the experiment on OVCAR-3, 17 µM. The inhibition in experiment [2] came to 75%.

For the molecule `O=c1c2ccccc2cc2n1Cc1c-2nc2ccccc2c1CCCNCCO`, the GI50 was found to be 13.2 µM with DU-145; 1.2 µM with HOP-62 [1]; 1.8 µM with UACC-62; 4.1 µM in the experiment on SN12C; 1.7 µM in the experiment with MDA-MB-435; 12.9 µM with SF-539. Besides, the GI50 is 1.6 µM with HCT-116 and 6.3 µM in the experiment on OVCAR-3. Besides, the result in experiment [4] and in experiment [2] was Active.

Turning to `NCCCc1c2c(nc3ccccc13)-c1cc3ccccc3c(=O)n1C2`, the inhibition in experiment [2] is 20%.

Take `COc1cc2c3c(n(CCCNCCO)c(=O)c2cc1OC)-c1cc2c(cc1C3=O)OCO2` [LMP-744]: the GI50 was over 0.01 µM in the experiment with DU-145; 0.02 µM with HOP-62 [1]; 0.03 µM in the experiment on UACC-62; over 0.01 µM in the experiment on SN12C; 0.79 µM with MDA-MB-435; 0.04 µM in the experiment on SF-539. The GI50 in the experiment with HCT-116 amounted to 0.1 µM; in the experiment on OVCAR-3 it was 0.5 µM. For the same molecule, the outcome in experiment [2] was Active.

Regarding `O=c1c2ccccc2cc2n1Cc1c-2nc2ccccc2c1CCl`, the GI50 in the experiment with DU-145 is over 100 µM; in the experiment with HOP-62 [1], 26.5 µM; with UACC-62, over 100 µM; in the experiment on SN12C it was over 100 µM; in the experiment with MDA-MB-435, over 100 µM; with SF-539 it was 7.4 µM. Further, the GI50 in the experiment with HCT-116 is 43.4 µM; with OVCAR-3, over 100 µM. Moreover, in [2], the inhibition is 20%.

Turning to `O=c1c2ccccc2cc2n1Cc1c-2nc2ccccc2c1CCCn1ccnc1`, the GI50 in the experiment with DU-145 was found to be 3.3 µM; with HOP-62 [1], 2 µM; with UACC-62, 1.5 µM; with SN12C, 4.5 µM; in the experiment with MDA-MB-435, 4.2 µM; in the experiment on SF-539, 0.74 µM. Also, the GI50 in the experiment with HCT-116 came to 1.6 µM; with OVCAR-3, 5 µM. Moreover, the inhibition in experiment [2] was 75%.
